# Assay results from ChEMBL document CHEMBL3745670, “Synthesis and biological evaluation of novel lipoamino acid derivatives” (Bioorg Med Chem Lett, 2016).
# System: Candida albicans
# Experiment: Antifungal activity against Candida albicans MTCC 3018 after 24 hrs by well diffusion assay
# Type: functional
# Details: MTCC 3018, 24 h
# Procedure, shortened: (§1)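 Well diffusion screen against Candida and related fungal strains. Read-out is MIC in µg/mL, with miconazole as the reference drug.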
Compound,MFC,MIC
Clc1ccc(COC(Cn2ccnc2)c2ccc(Cl)cc2Cl)c(Cl)c1 (stereo not drawn) [MICONAZOLE],7.8 µg/mL,7.8 µg/mL

# System: Candida albicans
# Experiment: Antifungal activity against Candida albicans MTCC 3958 after 24 hrs by well diffusion assay
# Type: functional
# Details: MTCC 3958, 24 h
# Procedure, shortened: as §1
Compound,MFC,MIC
Clc1ccc(COC(Cn2ccnc2)c2ccc(Cl)cc2Cl)c(Cl)c1 (stereo not drawn) [MICONAZOLE],7.8 µg/mL,7.8 µg/mL

# System: Candida albicans
# Experiment: Antifungal activity against Candida albicans MTCC 227 after 24 hrs by well diffusion assay
# Type: functional
# Details: MTCC 227, 24 h
# Procedure, shortened: as §1
Compound,MFC,MIC
Clc1ccc(COC(Cn2ccnc2)c2ccc(Cl)cc2Cl)c(Cl)c1 (stereo not drawn) [MICONAZOLE],15.6 µg/mL,7.8 µg/mL

# System: Pseudomonas aeruginosa
# Experiment: Antibacterial activity against Pseudomonas aeruginosa MTCC 2453 after 24 hrs by well diffusion assay
# Type: functional
# Details: MTCC 2453, 24 h
row,Compound,MIC
1,Clc1ccc(COC(Cn2ccnc2)c2ccc(Cl)cc2Cl)c(Cl)c1 (stereo not drawn) [MICONAZOLE],> 125 µg/mL

# System: Micrococcus luteus
# Experiment: Antibacterial activity against Micrococcus luteus MTCC 2470 after 24 hrs by well diffusion assay
# Type: functional
# Details: MTCC 2470, 24 h
row,Compound,MIC
1,Clc1ccc(COC(Cn2ccnc2)c2ccc(Cl)cc2Cl)c(Cl)c1 (stereo not drawn) [MICONAZOLE],> 125 µg/mL

# System: Staphylococcus aureus
# Experiment: Antibacterial activity against Staphylococcus aureus MTCC 96 after 24 hrs by well diffusion assay
# Type: functional
# Details: MTCC 96, 24 h
row,Compound,MIC
1,Clc1ccc(COC(Cn2ccnc2)c2ccc(Cl)cc2Cl)c(Cl)c1 (stereo not drawn) [MICONAZOLE],> 125 µg/mL

# System: Candida albicans
# Experiment: Antifungal activity against Candida albicans MTCC 183 after 24 hrs by well diffusion assay
# Type: functional
# Details: MTCC 183, 24 h
# Procedure, shortened: as §1
Compound,MFC,MIC
Clc1ccc(COC(Cn2ccnc2)c2ccc(Cl)cc2Cl)c(Cl)c1 (stereo not drawn) [MICONAZOLE],7.8 µg/mL,7.8 µg/mL

# System: Escherichia coli
# Experiment: Antibacterial activity against Escherichia coli MTCC 739 after 24 hrs by well diffusion assay
# Type: functional
# Details: MTCC 739, 24 h
row,Compound,MIC
1,Clc1ccc(COC(Cn2ccnc2)c2ccc(Cl)cc2Cl)c(Cl)c1 (stereo not drawn) [MICONAZOLE],> 125 µg/mL

# System: Pichia sporocuriosa
# Experiment: Antifungal activity against Issatchenkia hanoiensis MTCC 4755 after 24 hrs by well diffusion assay
# Type: functional
# Details: MTCC 4755, 24 h
# Procedure, shortened: as §1
Compound,MFC,MIC
Clc1ccc(COC(Cn2ccnc2)c2ccc(Cl)cc2Cl)c(Cl)c1 (stereo not drawn) [MICONAZOLE],7.8 µg/mL,7.8 µg/mL

# System: Candida parapsilosis
# Experiment: Inhibition of ergosterol biosynthesis in Candida parapsilosis MTCC 1744 assessed as mean ergosterol content at 16 ug/ml after 20 hrs by spectrophotometric analysis (Rvb=1.62 +/- 0.08 ug/ml)
# Type: functional
# Details: not given
row,Compound,Activity
1,Clc1ccc(COC(Cn2ccnc2)c2ccc(Cl)cc2Cl)c(Cl)c1 (stereo not drawn) [MICONAZOLE],0.09 µg/mL

# System: Nakaseomyces glabratus
# Experiment: Antifungal activity against Candida glabrata MTCC 3019 after 24 hrs by well diffusion assay
# Type: functional
# Details: MTCC 3019, 24 h
# Procedure, shortened: as §1
Compound,MFC,MIC
Clc1ccc(COC(Cn2ccnc2)c2ccc(Cl)cc2Cl)c(Cl)c1 (stereo not drawn) [MICONAZOLE],7.8 µg/mL,7.8 µg/mL

# System: Pichia kudriavzevii
# Experiment: Antifungal activity against Pichia kudriavzevii MTCC 3020 after 24 hrs by well diffusion assay
# Type: functional
# Details: MTCC 3020, 24 h
# Procedure, shortened: as §1
Compound,MFC,MIC
Clc1ccc(COC(Cn2ccnc2)c2ccc(Cl)cc2Cl)c(Cl)c1 (stereo not drawn) [MICONAZOLE],7.8 µg/mL,7.8 µg/mL

# System: Candida parapsilosis
# Experiment: Antifungal activity against Candida parapsilosis MTCC 1744 after 24 hrs by well diffusion assay
# Type: functional
# Details: Lodderomyces parapsilosis, MTCC 1744, 24 h
# Procedure, shortened: as §1
Compound,MFC,MIC
Clc1ccc(COC(Cn2ccnc2)c2ccc(Cl)cc2Cl)c(Cl)c1 (stereo not drawn) [MICONAZOLE],7.8 µg/mL,7.8 µg/mL

# System: Bacillus subtilis
# Experiment: Antibacterial activity against Bacillus subtilis MTCC 121 after 24 hrs by well diffusion assay
# Type: functional
# Details: MTCC 121, 24 h
row,Compound,MIC
1,Clc1ccc(COC(Cn2ccnc2)c2ccc(Cl)cc2Cl)c(Cl)c1 (stereo not drawn) [MICONAZOLE],> 125 µg/mL

# System: Candida parapsilosis
# Experiment: Inhibition of ergosterol biosynthesis in Candida parapsilosis MTCC 1744 assessed as mean ergosterol content at 2 ug/ml after 20 hrs by spectrophotometric analysis (Rvb=1.62 +/- 0.08 ug/ml)
# Type: functional
# Details: not given
row,Compound,Activity
1,Clc1ccc(COC(Cn2ccnc2)c2ccc(Cl)cc2Cl)c(Cl)c1 (stereo not drawn) [MICONAZOLE],1.28 µg/mL

# System: Raoultella planticola
# Experiment: Antibacterial activity against Klebsiella planticola MTCC 530 after 24 hrs by well diffusion assay
# Type: functional
# Details: MTCC 530, 24 h
row,Compound,MIC
1,Clc1ccc(COC(Cn2ccnc2)c2ccc(Cl)cc2Cl)c(Cl)c1 (stereo not drawn) [MICONAZOLE],> 125 µg/mL

# System: Candida albicans
# Experiment: Antifungal activity against Candida albicans MTCC 1637 after 24 hrs by well diffusion assay
# Type: functional
# Details: MTCC 1637, 24 h
# Procedure, shortened: as §1
Compound,MFC,MIC
Clc1ccc(COC(Cn2ccnc2)c2ccc(Cl)cc2Cl)c(Cl)c1 (stereo not drawn) [MICONAZOLE],15.6 µg/mL,7.8 µg/mL

# System: Candida albicans
# Experiment: Antifungal activity against Candida albicans MTCC 3017 after 24 hrs by well diffusion assay
# Type: functional
# Details: MTCC 3017, 24 h
# Procedure, shortened: as §1
row,Compound,MIC
1,Clc1ccc(COC(Cn2ccnc2)c2ccc(Cl)cc2Cl)c(Cl)c1 (stereo not drawn) [MICONAZOLE],7.8 µg/mL

# System: Candida albicans
# Experiment: Antifungal activity against Candida albicans MTCC 854 after 24 hrs by well diffusion assay
# Type: functional
# Details: MTCC 854, 24 h
# Procedure, shortened: as §1
Compound,MFC,MIC
Clc1ccc(COC(Cn2ccnc2)c2ccc(Cl)cc2Cl)c(Cl)c1 (stereo not drawn) [MICONAZOLE],7.8 µg/mL,7.8 µg/mL

# System: Candida parapsilosis
# Experiment: Inhibition of ergosterol biosynthesis in Candida parapsilosis MTCC 1744 assessed as mean ergosterol content at 4 ug/ml after 20 hrs by spectrophotometric analysis (Rvb=1.62 +/- 0.08 ug/ml)
# Type: functional
# Details: not given
row,Compound,Activity
1,Clc1ccc(COC(Cn2ccnc2)c2ccc(Cl)cc2Cl)c(Cl)c1 (stereo not drawn) [MICONAZOLE],0.54 µg/mL

# System: Staphylococcus aureus
# Experiment: Antibacterial activity against Staphylococcus aureus MLS-16 MTCC 2940 after 24 hrs by well diffusion assay
# Type: functional
# Details: MLS-16 MTCC 2940, 24 h
row,Compound,MIC
1,Clc1ccc(COC(Cn2ccnc2)c2ccc(Cl)cc2Cl)c(Cl)c1 (stereo not drawn) [MICONAZOLE],> 125 µg/mL

# System: Candida parapsilosis
# Experiment: Inhibition of ergosterol biosynthesis in Candida parapsilosis MTCC 1744 assessed as mean ergosterol content at 8 ug/ml after 20 hrs by spectrophotometric analysis (Rvb=1.62 +/- 0.08 ug/ml)
# Type: functional
# Details: not given
row,Compound,Activity
1,Clc1ccc(COC(Cn2ccnc2)c2ccc(Cl)cc2Cl)c(Cl)c1 (stereo not drawn) [MICONAZOLE],0.24 µg/mL

# System: [Candida] aaseri
# Experiment: Antifungal activity against Candida aaseri MTCC 1962 after 24 hrs by well diffusion assay
# Type: functional
# Details: Yamadazyma aaseri, MTCC 1962, 24 h
# Procedure, shortened: as §1
Compound,MFC,MIC
Clc1ccc(COC(Cn2ccnc2)c2ccc(Cl)cc2Cl)c(Cl)c1 (stereo not drawn) [MICONAZOLE],15.6 µg/mL,7.8 µg/mL

# System: Candida albicans
# Experiment: Antifungal activity against Candida albicans MTCC 7315 after 24 hrs by well diffusion assay
# Type: functional
# Details: MTCC 7315, 24 h
# Procedure, shortened: as §1
Compound,MFC,MIC
Clc1ccc(COC(Cn2ccnc2)c2ccc(Cl)cc2Cl)c(Cl)c1 (stereo not drawn) [MICONAZOLE],15.6 µg/mL,7.8 µg/mL

# System: Candida albicans
# Experiment: Antifungal activity against Candida albicans MTCC 4748 after 24 hrs by well diffusion assay
# Type: functional
# Details: MTCC 4748, 24 h
# Procedure, shortened: as §1
Compound,MFC,MIC
Clc1ccc(COC(Cn2ccnc2)c2ccc(Cl)cc2Cl)c(Cl)c1 (stereo not drawn) [MICONAZOLE],7.8 µg/mL,7.8 µg/mL
